We go through 15 molecules from PMC10688270 (Neurochemical research, 2019).

Entries after “also recorded” stand apart in the source; their conditions may differ. Read-outs that look alike come from different tables or passages of the source.

Test [1] deals with T1, SXc− (Homo sapiens, UniProt Q9UPY5).
T1 sequence (Q9UPY5 1-501): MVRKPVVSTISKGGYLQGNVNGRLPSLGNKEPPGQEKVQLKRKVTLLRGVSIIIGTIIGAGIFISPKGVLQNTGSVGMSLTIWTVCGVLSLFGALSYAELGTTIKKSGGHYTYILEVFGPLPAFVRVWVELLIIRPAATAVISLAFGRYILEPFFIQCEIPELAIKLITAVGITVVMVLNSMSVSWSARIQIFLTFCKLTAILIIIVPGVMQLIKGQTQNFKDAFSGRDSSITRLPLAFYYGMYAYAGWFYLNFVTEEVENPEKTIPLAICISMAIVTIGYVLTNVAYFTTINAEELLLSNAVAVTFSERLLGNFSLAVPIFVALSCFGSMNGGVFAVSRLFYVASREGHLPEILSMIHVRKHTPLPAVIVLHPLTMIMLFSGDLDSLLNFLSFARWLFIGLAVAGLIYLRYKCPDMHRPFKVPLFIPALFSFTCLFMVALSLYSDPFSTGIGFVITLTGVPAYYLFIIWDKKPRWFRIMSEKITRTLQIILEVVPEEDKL
T1 sequence (P08195 1-529 partner): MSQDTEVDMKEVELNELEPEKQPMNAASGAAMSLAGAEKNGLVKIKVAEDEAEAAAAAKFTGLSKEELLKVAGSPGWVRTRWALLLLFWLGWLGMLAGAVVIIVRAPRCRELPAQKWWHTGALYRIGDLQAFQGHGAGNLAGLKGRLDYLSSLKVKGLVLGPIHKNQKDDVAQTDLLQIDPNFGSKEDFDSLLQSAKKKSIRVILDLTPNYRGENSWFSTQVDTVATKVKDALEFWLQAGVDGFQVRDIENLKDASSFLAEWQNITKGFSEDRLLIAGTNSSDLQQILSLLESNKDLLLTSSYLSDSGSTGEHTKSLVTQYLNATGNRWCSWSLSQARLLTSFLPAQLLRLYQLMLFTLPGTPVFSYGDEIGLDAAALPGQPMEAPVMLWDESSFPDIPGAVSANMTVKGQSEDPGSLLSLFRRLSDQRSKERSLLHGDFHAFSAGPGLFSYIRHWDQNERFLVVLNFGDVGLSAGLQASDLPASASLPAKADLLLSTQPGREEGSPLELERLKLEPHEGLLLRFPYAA
In words: Inhibition of SXc−-mediated uptake of 3H-L-Glu into SNB19 cells. Type of test: cell-based. Conditions: for fold less effective than SAS: comparison of inhibition of SXc− with SAS. A digest of the protocol: (§1)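 Human SNB19 glioma cells were grown in DMEM/F-12 (pH 7.4) with 10% fetal calf serum at 37°C and 5% CO2. They were seeded at 3×10^4 cells/well and used after 3 days at 80–90% confluence. Cells were pre-incubated 5 min at 30°C in Na+-free (choline-Cl) HEPES-buffered Hank's salt solution, pH 7.4. Test compound was added simultaneously with 3H-L-Glu for 5 min at 30°C. Uptake was read by scintillation counting, normalised to BCA protein, and corrected by subtracting 4°C accumulation. Duplicate wells per experiment; n ≥ 3 experiments.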

Test [2] addresses T1, SXc−. Briefly: Kinetic analysis. Type of test: cell-based. Conditions: for Inhibitory Mechanism: V vs [S] and Lineweaver-Burk plots, SNB19 cells. A digest of the protocol: as §1
Test [3] concerns SXc−. Conditions: previous work; cited from earlier work.
[4] abbreviates: read-out: IC50 for the inhibition of SXc−-mediated uptake of 3H-L-Glu into SNB19 cells, Mean ± SEM (n ≥ 3), single concentration of L-Glu (100 μM), Na+-free buffer, 5 min, 30°C.

Regarding `O=S(=O)(O)c1cc2cc(S(=O)(=O)O)c(O)cc2cc1O` [3,6-dihydroxy-2,7-naphthylene-disulfonate], the IC50 (in general, the point on the concentration scale where inhibition reaches its midpoint) at SXc− [1] (setting [4]) was more than 500 µM.

Turning to `Nc1cc(S(=O)(=O)O)cc2cc(S(=O)(=O)O)cc(O)c12` [4-Amino-5-OH-2,7-naphthylene-disulfonate], the “inhibitory activity at SXc− (in words)” value against SXc− [1] (3H-L-Glu uptake into SNB19 cells) was “inactive”. Further, on SXc− [1] (setting [4]), the IC50 was more than 500 µM.

Take `Nc1ccc(N=Nc2ccc(-c3ccc(N=Nc4ccc(N)c5ccc(S(=O)(=O)O)cc45)cc3)cc2)c2cc(S(=O)(=O)O)ccc12` [AANS #6]: the figures for the “Inhibitory Mechanism” value on SXc− [2] and on SXc− [2] (listed as #6) were “Noncompetitive (Mixed)” and “mixed inhibition”, respectively.

On to `Nc1c(N=Nc2ccc([N+](=O)[O-])cc2)c(S(=O)(=O)[O-])cc2cc(S(=O)(=O)[O-])c(N=Nc3ccccc3)c(O)c12.[Na+].[Na+]` [Acid Black 1], for which the “Inhibitory Mechanism” value on SXc− [2] is recorded as “Competitive”; at SXc− [2] (listed as Acid Black) it was “competitive mechanism; also recorded: competitive inhibition”.

On to `CC(=O)Nc1cc(S(=O)(=O)O)cc2cc(S(=O)(=O)O)c(N=Nc3ccccc3)c(O)c12` [Acid Red 1], for which the IC50 at SXc− [1] (setting [4]) is 191 ± 8 µM.

On to `O=C(O)c1cc(N=Nc2cccc([N+](=O)[O-])c2)ccc1[O-].[Na+]` [Alizarin Yellow GG], for which the “fold less effective than SAS” value on SXc− [1] is recorded as “about 5 fold”. Also, on SXc− [1] (setting [4]), the IC50 stood at 30 ± 7 µM.

`O=[N+]([O-])c1ccc(N=Nc2c(S(=O)(=O)O)cc3cc(S(=O)(=O)O)cc(O)c3c2O)cc1` [Chromotrope 2B]: the IC50 on SXc− [1] (setting [4]) was determined as 130 ± 23 µM.

As to `O=S(=O)(O)c1cc(O)c2c(O)c(N=Nc3ccccc3)c(S(=O)(=O)O)cc2c1` [Chromotrope 2R], the half-inhibitory concentration (IC50) on SXc− [1] (setting [4]) was determined as 21 ± 5 µM.

On to `Nc1c(/N=N/c2ccc(-c3ccc(/N=N/c4cc(S(=O)(=O)O)c5ccccc5c4N)cc3)cc2)cc(S(=O)(=O)O)c2ccccc12` [Congo Red], for which the “block of glutamate uptake by SXc− (in words)” value in the test on SXc− [3] was “relatively poor blocker”.

For the molecule `Nc1cc(S(=O)(=O)O)cc2cc(S(=O)(=O)O)c(N=Nc3cc([N+](=O)[O-])cc(Cl)c3O)c(O)c12` [Gallion], the IC50 on SXc− [1] (setting [4]) is 155 ± 11 µM.

Regarding `O=C(O)c1cc(N=Nc2ccc([N+](=O)[O-])cc2)ccc1O` [Mordant Orange 1], the IC50 at SXc− [1] (setting [4]) stood at 38 ± 3 µM.

As to `COc1ccccc1N=Nc1c(S(=O)(=O)O)cc2cc(S(=O)(=O)O)cc(NC(C)=O)c2c1O` [Pontacyl Carmine 2B], the IC50 at SXc− [1] (setting [4]) was more than 250 µM.

Turning to `O=S(=O)(O)c1cc(O)c2c(O)c(/N=N/c3cccc4ccccc34)c(S(=O)(=O)O)cc2c1` [Pontacyl Violet 6R], the 50% inhibitory concentration (IC50) against SXc− [1] is more than 250 µM.

With `O=C(O)c1cc(/N=N/c2ccc(S(=O)(=O)Nc3ccccn3)cc2)ccc1O` [Sulfasalazine], on SXc− [2], the Ki (commonly the equilibrium dissociation constant of an inhibitor or competing ligand from its target) turned out to be 10.4 ± 1.3 µM and the “Inhibitory Mechanism” value was “Competitive”. Further, on SXc− [2] (listed as SAS), the “Inhibitory Mechanism” value is recorded as “competitive inhibition”.

For Chrome Yellow, on SXc− [1], the “fold less effective than SAS” value is given as “about 5 fold”. Also, the IC50 on SXc− [1] (setting [4]) was determined as 27 ± 4 µM.
